Experimental data published in ChEMBL document CHEMBL1817593, “C5'-Alkyl Substitution Effects on Digitoxigenin α-l-Glycoside Cancer Cytotoxicity” (ACS Med Chem Lett, 2011).

Assays:
[1] = system: NCI-H460; assay: Cytotoxicity against human NCI-H460 cells assessed as cell death in serum free medium at 10000 nM after 12 hrs by Hoechst 33342/propidium iodide staining based fluorescence microscopy; type: functional
In short: (§1)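 NCI-H460 human lung cancer cells exposed 12 h to 10 nM–10 μM drug, including a 50 nM single-concentration test. Nuclei were stained with Hoechst 33342 and necrotic cells with propidium iodide. Apoptotic cells were scored by condensed or fragmented blue nuclei and necrotic cells by red PI staining. Total cell death (apoptosis plus necrosis) was recorded; N = 6.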

[2] = system: Malme-3M; assay: Cytotoxicity against human MALME-3M cells after 48 hrs by sulforhodamine B assay; type: functional
[3] = system: A549; assay: Cytotoxicity against human A549/ATCC cells after 48 hrs by sulforhodamine B assay; type: functional; settings: A549, 48 h
[4] = system: NCI/ADR-RES; assay: Cytotoxicity against human NCI/ADR-RES cells after 48 hrs by sulforhodamine B assay; type: functional
[5] = system: RPMI-8226; assay: Cytotoxicity against human RPMI8226 cells after 48 hrs by sulforhodamine B assay; type: functional; settings: RPMI-8226, 48 h
[6] = system: NCI-H460; assay: Cytotoxicity against human NCI-H460 cells assessed as cell death in serum free medium at 100 nM after 12 hrs by Hoechst 33342/propidium iodide staining based fluorescence microscopy; type: functional; in short: as §1
[7] = system: LOX IMVI; assay: Cytotoxicity against human LOXIMVI cells after 48 hrs by sulforhodamine B assay; type: functional
[8] = system: NCI-H460; assay: Induction of apoptosis in human NCI-H460 cells in serum free medium after 12 hrs by Hoechst 33342/propidium iodide staining based fluorescence microscopy; type: functional, cell-based; settings: for IC50: NCI-H460, 12 h
In short: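 NCI-H460 cells treated for 12 h at 10 nM to 10 μM. Total cell death (apoptosis plus necrosis) scored by Hoechst 33342/propidium iodide staining, with N = 6 and two-way ANOVA. IC50 obtained by nonlinear regression. Table values are the mean of three independent experiments with duplicate determinations.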

[9] = system: UACC-62; assay: Cytotoxicity against human UACC62 cells after 48 hrs by sulforhodamine B assay; type: functional; settings: UACC-62, 48 h
[10] = system: TK-10; assay: Cytotoxicity against human TK10 cells after 48 hrs by sulforhodamine B assay; type: functional; settings: TK-10, 48 h
[11] = system: NCI-H460; assay: Cytotoxicity against human NCI-H460 cells assessed as cell viability at 10 nM after 48 hrs by MTT assay; type: functional; settings: NCI-H460, 48 h, read-out: Activity
In short: (§2)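 Viability of NCI-H460 cells was measured by MTT (mitochondrial enzymatic activity) after 48 h exposure, within a dose series spanning 1 nM–10 μM. N = 9, analysed by two-way ANOVA.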

[12] = system: NCI-H460; assay: Cytotoxicity against human NCI-H460 cells after 48 hrs by sulforhodamine B assay; type: functional; settings: NCI-H460, 48 h
[13] = system: SF-539; assay: Cytotoxicity against human SF539 cells after 48 hrs by sulforhodamine B assay; type: functional; settings: SF-539, 48 h
[14] = system: HL-60(TB); assay: Cytotoxicity against human HL-60(TB) cells after 48 hrs by sulforhodamine B assay; type: functional; settings: HL-60, 48 h
[15] = system: OVCAR-3; assay: Cytotoxicity against human OVCAR3 cells after 48 hrs by sulforhodamine B assay; type: functional; settings: OVCAR-3, 48 h
[16] = system: A498; assay: Cytotoxicity against human A498 cells after 48 hrs by sulforhodamine B assay; type: functional; settings: A498, 48 h
[17] = system: HCT-116; assay: Cytotoxicity against human HCT116 cells after 48 hrs by sulforhodamine B assay; type: functional; settings: HCT-116, 48 h
[18] = system: UACC-257; assay: Cytotoxicity against human UACC257 cells after 48 hrs by sulforhodamine B assay; type: functional; settings: UACC-257, 48 h
[19] = system: IGROV-1; assay: Cytotoxicity against human IGROV1 cells after 48 hrs by sulforhodamine B assay; type: functional; settings: IGROV-1, 48 h
[20] = system: SK-OV-3; assay: Cytotoxicity against human SKOV3 cells after 48 hrs by sulforhodamine B assay; type: functional; settings: SK-OV-3, 48 h
[21] = system: SK-MEL-2; assay: Cytotoxicity against human SK-MEL-2 cells after 48 hrs by sulforhodamine B assay; type: functional; settings: SK-MEL-2, 48 h
[22] = system: NCI-H322M; assay: Cytotoxicity against human NCI-H322M cells after 48 hrs by sulforhodamine B assay; type: functional
[23] = system: HT-29; assay: Cytotoxicity against human HT-29 cells after 48 hrs by sulforhodamine B assay; type: functional; settings: HT-29, 48 h
[24] = system: HOP-62; assay: Cytotoxicity against human HOP62 cells after 48 hrs by sulforhodamine B assay; type: functional; settings: HOP-62, 48 h
[25] = system: NCI-H460; assay: Growth inhibition of human NCI-H460 cells after 48 hrs by MTT assay; type: functional
In short: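 NCI-H460 viability measured by MTT (mitochondrial enzymatic activity) after 48 h exposure at 1 nM to 10 μM. GI50 derived from dose-response curves, with N = 9 and two-way ANOVA. Values are the mean of three independent experiments with duplicate determinations.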

[26] = system: HCT-15; assay: Cytotoxicity against human HCT15 cells after 48 hrs by sulforhodamine B assay; type: functional; settings: HCT-15, 48 h
[27] = system: MOLT-4; assay: Cytotoxicity against human MOLT4 cells after 48 hrs by sulforhodamine B assay; type: functional; settings: MOLT-4, 48 h
[28] = system: T47D; assay: Cytotoxicity against human T47D cells after 48 hrs by sulforhodamine B assay; type: functional
[29] = system: SR; assay: Cytotoxicity against human SR cells after 48 hrs by sulforhodamine B assay; type: functional
[30] = system: OVCAR-4; assay: Cytotoxicity against human OVCAR4 cells after 48 hrs by sulforhodamine B assay; type: functional; settings: OVCAR-4, 48 h
[31] = system: OVCAR-8; assay: Cytotoxicity against human OVCAR8 cells after 48 hrs by sulforhodamine B assay; type: functional; settings: OVCAR-8, 48 h
[32] = system: CCRF-CEM; assay: Cytotoxicity against human CCRF-CEM cells after 48 hrs by sulforhodamine B assay; type: functional
[33] = system: SK-MEL-5; assay: Cytotoxicity against human SK-MEL-5 cells after 48 hrs by sulforhodamine B assay; type: functional; settings: SK-MEL-5, 48 h
[34] = system: NCI-H460; assay: Cytotoxicity against human NCI-H460 cells assessed as cell viability at 25 nM after 48 hrs by MTT assay; type: functional; settings: NCI-H460, 48 h, read-out: Activity; in short: as §2
[35] = system: NCI-H460; assay: Cytotoxicity against human NCI-H460 cells assessed as cell death in serum free medium at 25 nM after 12 hrs by Hoechst 33342/propidium iodide staining based fluorescence microscopy; type: functional; in short: as §1
[36] = system: NCI-H460; assay: Cytotoxicity against human NCI-H460 cells assessed as cell viability at 1000 nM after 48 hrs by MTT assay; type: functional; settings: NCI-H460, 48 h, read-out: Activity; in short: as §2
[37] = system: RXF 393; assay: Cytotoxicity against human RXF393 cells after 48 hrs by sulforhodamine B assay; type: functional; settings: RXF 393, 48 h
[38] = system: NCI-H226; assay: Cytotoxicity against human NCI-H226 cells after 48 hrs by sulforhodamine B assay; type: functional; settings: NCI-H226, 48 h
[39] = system: SK-MEL-28; assay: Cytotoxicity against human SK-MEL-28 cells after 48 hrs by sulforhodamine B assay; type: functional; settings: SK-MEL-28, 48 h
[40] = system: NCI-H460; assay: Cytotoxicity against human NCI-H460 cells assessed as cell death in serum free medium at 250 nM after 12 hrs by Hoechst 33342/propidium iodide staining based fluorescence microscopy; type: functional; in short: as §1
[41] = system: OVCAR-5; assay: Cytotoxicity against human OVCAR5 cells after 48 hrs by sulforhodamine B assay; type: functional; settings: OVCAR-5, 48 h

For `CC(C)[C@@H]1O[C@@H](O[C@H]2CC[C@@]3(C)[C@H](CC[C@@H]4[C@@H]3CC[C@]3(C)[C@@H](C5=CC(=O)OC5)CC[C@]43O)C2)CC[C@H]1O`, the Activity [1] was 100%, the GI50 [2] was 63.6 nM and the GI50 [3] was 17.7 nM. For the same compound, the GI50 [4] was 31.5 nM, the GI50 [5] was 78.4 nM and the Activity [6] was 18.89%. For the same compound, the GI50 [7] was 26.9 nM, the Activity [8] was “Dose-dependent effect” and the IC50 [8] was 533 nM. It also gave a GI50 [9] of 119 nM, a GI50 [10] of 53.8 nM and a viability at 0.01 µM [11] of 50.7%. For the same compound, the GI50 [12] was 21.7 nM, the GI50 [13] was 27.6 nM and the GI50 [14] was 14.3 nM. For the same compound, the GI50 [15] was 26 nM, the GI50 [16] was 90.1 nM and the GI50 [17] was 21.5 nM. For the same compound, the GI50 [18] was 122 nM, the GI50 [19] was 54.2 nM and the GI50 [20] was 118 nM. For the same compound, the GI50 [21] was 170 nM, the GI50 [22] was 77.4 nM and the GI50 [23] was 41.9 nM. The GI50 [24] was 31.1 nM, the GI50 [25] was “Dose-dependent effect” and the GI50 ([25]; NCI-H460, 48 h) was 8 nM. The GI50 [26] was 62.2 nM, the GI50 [27] was 16.9 nM and the GI50 [28] was 95.9 nM. It also gave a GI50 [29] of 37.2 nM, a GI50 [30] of 123 nM and a GI50 [31] of 56.2 nM. The GI50 [32] was 33.1 nM, the GI50 [33] was 22.6 nM and the viability at 0.025 µM [34] was 30.1%. It also gave an Activity [35] of 12.07%, a viability at 1 µM [36] of 5.21% and a GI50 [37] of 14 nM. It also gave a GI50 [38] of 119 nM, a GI50 [39] of 252 nM and an Activity [40] of 22.73%. The GI50 [41] was 107 nM.
`CC(C)C[C@@H]1O[C@@H](O[C@H]2CC[C@@]3(C)[C@H](CC[C@@H]4[C@@H]3CC[C@]3(C)[C@@H](C5=CC(=O)OC5)CC[C@]43O)C2)CC[C@H]1O` showed an Activity [1] of 100%, a GI50 [2] of 25.7 nM and a GI50 [3] of 13.4 nM. The GI50 [4] was 26.9 nM, the GI50 [5] was 35.6 nM and the Activity [6] was 17.69%. The GI50 [7] was 27.2 nM, the Activity [8] was “Dose-dependent effect” and the IC50 [8] was 458 nM. The GI50 [9] was 50.5 nM, the GI50 [10] was 28.6 nM and the viability at 0.01 µM [11] was 49.2%. The GI50 [12] was 20.9 nM, the GI50 [13] was 23.8 nM and the GI50 [14] was 18.3 nM. The GI50 [15] was 23.5 nM, the GI50 [16] was 27 nM and the GI50 [17] was 26.1 nM. For the same compound, the GI50 [18] was 31.3 nM, the GI50 [19] was 29.9 nM and the GI50 [20] was 43.1 nM. For the same compound, the GI50 [21] was 115 nM, the GI50 [22] was 42.5 nM and the GI50 [23] was 31.5 nM. For the same compound, the GI50 [24] was 23.1 nM, the GI50 [25] was “Dose-dependent effect” and the GI50 ([25]; NCI-H460, 48 h) was 8 nM. For the same compound, the GI50 [26] was 40.3 nM, the GI50 [27] was 13.1 nM and the GI50 [28] was 36.2 nM. It also gave a GI50 [29] of 23 nM, a GI50 [30] of 85.5 nM and a GI50 [31] of 29.6 nM. It also gave a GI50 [32] of 28.5 nM, a GI50 [33] of 27.7 nM and a viability at 0.025 µM [34] of 36.6%. The Activity [35] was 12.41%, the viability at 1 µM [36] was 3.64% and the GI50 [37] was 18.6 nM. It also gave a GI50 [38] of 95.9 nM, a GI50 [39] of 133 nM and an Activity [40] of 21.86%. The GI50 [41] was 113 nM.
